The values that follow come from PMC4096040 (The Journal of endocrinology, 2012).

Data set [1] concerns INS-1 cells. Kind of data set: Mitochondrial cytochrome c release. It counts as cell-based. To be noted: 18.25 μM t-BHP alone, 72 h, Fig. 4A. The method, boiled down:
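INS-1 cells (100 000/well) were left untreated, given 18.25 μM t-BHP alone, or given t-BHP with 10 μM test compound for 72 h. They were processed according to the kit protocol, with cytochrome c labelled by FITC and nuclei by DAPI. Fluorescence microscopy followed, scoring loss of green signal as cytochrome c release.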

Data set [2] relates to INS-1 cells. Kind of data set: Pan caspase activity. The format is cell-based. To be noted: 18.25 μM t-BHP alone, compared with the control group, Fig. 4C.
In data set [3] the test system is INS-1 cells. The data set is described as follows: JC-1 Mitochondrial Membrane Potential Assay. It counts as cell-based. To be noted: 18.25 μM t-BHP alone, 48 h, Fig. 2C.
The test system of data set [4] is diaminopeptidyl peptidase-4 (DPP4). To be noted: removal of the N-terminal two amino acids; ref Lovshin & Drucker 2009; cited from earlier work.
The test system of data set [5] is NEP 24.11, known as neprilysin. To be noted: products include GLP1(28–36)amide; ref Hupe-Sodmann et al. 1995; cited from earlier work.

For `CC(C)(C)OO` [t-BHP, tert-butyl hydro-peroxide], in the data set with INS-1 cells [1], the “cytochrome c release, stressor alone” value is “stimulated cytochrome c release”. The “caspase activity, stressor alone” value in the data set with INS-1 cells [2] is recorded as “significant increase in caspase-3 activity”. Also, the “mitochondrial potential, stressor alone” value with INS-1 cells [3] was “loss of mitochondrial potential”.
With “GLP1(7–36)amide: 30 amino acid insulinotropic form of GLP1, known GLP1 receptor agonist”, the “T1/2 of modification to GLP1(9–36)amide by DPP4” value in data set [4] was 1 to 2 min. In data set [5], the “cleavage by NEP 24.11” value is given as “cleaves GLP1(7–36)amide into several smaller peptides”.
